We go through 16 molecules from ChEMBL document CHEMBL2390936, “Phosphonic analogues of glutamic acid as irreversible inhibitors of Staphylococcus aureus endoproteinase GluC: an efficient synthesis and inhibition of the human IgG degradation” (Bioorg Med Chem Lett, 2013).

The target in test [1] is T1, Serine protease SplB (Staphylococcus aureus) (UniProt Q53781).
T1 sequence (whole entry): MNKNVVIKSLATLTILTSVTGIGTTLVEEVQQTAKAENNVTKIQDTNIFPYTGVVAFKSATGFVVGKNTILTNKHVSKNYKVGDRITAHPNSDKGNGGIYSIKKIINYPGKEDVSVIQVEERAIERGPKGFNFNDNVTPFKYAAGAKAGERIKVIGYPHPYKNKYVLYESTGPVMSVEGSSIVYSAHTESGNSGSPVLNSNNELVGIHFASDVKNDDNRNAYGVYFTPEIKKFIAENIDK
Briefly: Inhibition of Staphylococcus aureus SplB protease using Ac-Trp-Glu-Leu-Gln-ACC as substrate at 200 uM after 30 mins. In a few lines:
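SplB protease (100 nM, recombinant, expressed and purified in-house) in 0.1 M Tris–HCl, 0.01% Triton X-100, pH 7.6, 37 °C. Fluorogenic substrate Ac-Trp-Glu-Leu-Gln-ACC (Ex 355/Em 460 nm). Enzyme added last to substrate plus inhibitor. Percentage inhibition read after 30 min of kinetic measurement with inhibitor at 200 µM.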

In test [2] the target is Glutamyl endopeptidase (Staphylococcus aureus, UniProt P0C1U8). The test is described as follows: Inhibition of Staphylococcus aureus endoproteinase GluC using Ac-Phe-Leu-Glu-ACC as substrate after 30 mins. The method in brief: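 V8 protease (75 nM, commercial) in 0.1 M Tris–HCl, 0.05% Tween 20, pH 7.8, 37 °C. Fluorogenic substrate Ac-Phe-Leu-Glu-ACC (Ex 355/Em 460 nm). Enzyme added to substrate plus inhibitor, with [E]0 below [I]0. Observed inhibition rate constants taken from progress curves, giving k2/Ki and Ki.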

The target of test [3] is Glutamyl endopeptidase (Staphylococcus aureus) (UniProt P0C1U8). Briefly: Inhibition of Staphylococcus aureus endoproteinase GluC-mediated human IgG degradation at 100 uM preincubated 1 hr prior to human IgG degradation addition measured after 24 hrs. The method in brief: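 V8 protease (final 1 µM) pre-incubated 1 h at 37 °C with inhibitor (final 100 µM). Human IgG (final 160 µg/ml) then added and incubated 24 h at 37 °C. DMSO-only control. Fragments separated by gel and visualised by silver staining.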

Test [4] has as its system Staphylococcus aureus. The test is described as follows: Antibacterial activity against Staphylococcus aureus ATCC […] after 4 to 24 hrs. It is filed as functional, organism-based.
For test [5], the target named is Glutamyl endopeptidase (Staphylococcus aureus) (UniProt P0C1U8). The test is described as follows: Inhibition of Staphylococcus aureus endoproteinase GluC using Ac-Phe-Leu-Glu-ACC as substrate at 200 uM after 30 mins. In a few lines:
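V8 protease (75 nM) in 0.1 M Tris–HCl, 0.05% Tween 20, pH 7.8, 37 °C, with fluorogenic Ac-Phe-Leu-Glu-ACC (Ex 355/Em 460 nm). Enzyme added last to substrate plus inhibitor. Percentage inhibition recorded after 30 min of kinetic measurement at 200 µM inhibitor.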

Calls of active or inactive are those of the source. The calls are words filed in the database; no cut-off is given here.

Chain of Glutamyl endopeptidase (Staphylococcus aureus) (P0C1U8 whole entry, the tested form may be a part): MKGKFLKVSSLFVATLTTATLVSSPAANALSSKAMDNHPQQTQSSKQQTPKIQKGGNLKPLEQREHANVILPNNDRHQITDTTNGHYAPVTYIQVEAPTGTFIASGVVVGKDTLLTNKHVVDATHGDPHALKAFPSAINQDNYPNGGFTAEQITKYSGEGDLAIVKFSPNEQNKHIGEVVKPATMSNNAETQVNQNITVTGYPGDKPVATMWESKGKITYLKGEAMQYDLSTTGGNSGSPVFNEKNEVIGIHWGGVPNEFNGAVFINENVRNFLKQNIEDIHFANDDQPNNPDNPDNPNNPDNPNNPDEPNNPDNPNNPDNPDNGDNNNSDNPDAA
Chain of Glutamyl endopeptidase (P0C1U8 whole entry): as the sequence (P0C1U8 whole entry, the tested form may be a part) above

As for `CC(C)C[C@H](NC(=O)OC(C)(C)C)C(=O)NC(CCC(=O)O)P(=O)(Oc1ccccc1)Oc1ccccc1` (mixture of isomers), in test [1], the inhibition amounted to 0%. This molecule registered a Ki in test [2] of 7.8 µM.

As for `CC(C)[C@H](NC(=O)OC(C)(C)C)C(=O)NC(CCC(=O)O)P(=O)(Oc1ccccc1)Oc1ccccc1` (mixture of isomers), the inhibition in test [1] is 0%. In test [2], this molecule came in with a Ki of 23.3 µM.

As for `CC(C)C[C@H](NC(=O)[C@H](Cc1ccccc1)NC(=O)OC(C)(C)C)C(=O)NC(CCC(=O)O)P(=O)(Oc1ccccc1)Oc1ccccc1` (mixture of isomers), the inhibition entry in test [3] was “Active”. The inhibition entry in test [4] is “inactive”. The molecule also registered an inhibition in test [1] of 0%. This molecule also registered an inhibition constant Ki in test [2] of 6.2 µM.

In the case of `CC(C)C[C@H](NC(=O)[C@H](CCC(=O)O)NC(=O)OC(C)(C)C)C(=O)NC(CCC(=O)O)P(=O)(Oc1ccccc1)Oc1ccccc1` (mixture of isomers), the inhibition in test [1] is 0%. Also, affinity in test [2] was put at a Ki of 9.5 µM.

In the case of `C[C@H](NC(=O)[C@H](Cc1ccccc1)NC(=O)OC(C)(C)C)C(=O)NC(CCC(=O)O)P(=O)(Oc1ccccc1)Oc1ccccc1` (mixture of isomers), the inhibition in test [1] turned out to be 0%. This molecule also came in with a Ki in test [2] of 9.4 µM.

Regarding `C[C@H](NC(=O)[C@H](CCC(=O)O)NC(=O)OC(C)(C)C)C(=O)NC(CCC(=O)O)P(=O)(Oc1ccccc1)Oc1ccccc1` (mixture of isomers), the inhibition in test [1] was 0%. This molecule also displayed a Ki in test [2] of 12.9 µM.

Regarding `CC(C)[C@H](NC(=O)[C@H](Cc1ccccc1)NC(=O)OC(C)(C)C)C(=O)NC(CCC(=O)O)P(=O)(Oc1ccccc1)Oc1ccccc1` (mixture of isomers), the inhibition in test [1] worked out at 0%. The molecule further had an inhibitory constant (Ki) in test [2] of 8.15 µM.

Turning to `CC(C)[C@H](NC(=O)[C@H](CCC(=O)O)NC(=O)OC(C)(C)C)C(=O)NC(CCC(=O)O)P(=O)(Oc1ccccc1)Oc1ccccc1` (mixture of isomers), the inhibition in test [1] was determined as 0%. The molecule further had a Ki in test [2] of 9.95 µM.

As for `CC(C)C[C@H](NC(=O)[C@H](CC(=O)O)NC(=O)OC(C)(C)C)C(=O)NC(CCC(=O)O)P(=O)(Oc1ccccc1)Oc1ccccc1` (mixture of isomers), the figures for the inhibition in test [5] and in test [1] were 41% and 0%, respectively.

`CC(C)C[C@H](NC(=O)[C@H](CCC(=O)O)NC(=O)OC(C)(C)C)C(=O)NC(CCC(N)=O)P(=O)(Oc1ccccc1)Oc1ccccc1` (mixture of isomers) returned an inhibition in test [5] of 0%.

Consider `CC(C)[C@H](NC(=O)[C@H](CC(=O)O)NC(=O)OC(C)(C)C)C(=O)NC(CCC(=O)O)P(=O)(Oc1ccccc1)Oc1ccccc1` (mixture of isomers), for which the inhibition in test [5] amounted to 50%; in test [1], 0%.

As for `C[C@H](NC(=O)OC(C)(C)C)C(=O)NC(CCC(=O)O)P(=O)(Oc1ccccc1)Oc1ccccc1` (mixture of isomers), the inhibition in test [5] stood at 39%; in test [1], 0%.

For `C[C@H](NC(=O)[C@H](CC(=O)O)NC(=O)OC(C)(C)C)C(=O)NC(CCC(=O)O)P(=O)(Oc1ccccc1)Oc1ccccc1` (mixture of isomers), the inhibition in test [5] amounted to 26%; in test [1], 0%.

In test [1], `O=C(O)CCC(NC(=O)OCc1ccccc1)P(=O)(Oc1ccccc1)Oc1ccccc1` (racemic) came in with an inhibition of 0%. For the same molecule, the Ki in test [2] is 8.1 µM.

For the molecule `CC(=O)NC(CCC(=O)O)P(=O)(Oc1ccccc1)Oc1ccccc1` (racemic), the inhibition in test [1] stood at 0%. Moreover, the Ki in test [2] was 11.1 µM.

As to GENTAMICIN, it took 2 µg/mL to inhibit growth in test [4] (MIC).

As a reminder, the inhibition is how much of the control response was suppressed. As a reminder, the Ki is the dissociation constant of the complex between target and ligand, obtained from inhibition or displacement. A lower Ki goes with higher affinity. Broadly, the MIC is the least concentration at which growth counts as inhibited. A high value points to a less susceptible organism.
